Laboratory results from ChEMBL document CHEMBL1154625, “New insights into the SAR and binding modes of bis(hydroxyphenyl)thiophenes and -benzenes: influence of additional substituents on 17beta-hydroxysteroid dehydrogenase type 1 (17beta-HSD1) inhibitory activity and selectivity” (J Med Chem, 2009).
The source made the active and inactive calls. The calls are words filed in the database; no cut-off is given here.

What was measured:
[1] = target: T1, 17-beta-hydroxysteroid dehydrogenase type 1 (Homo sapiens, UniProt P14061)
T1 sequence (P14061 whole entry): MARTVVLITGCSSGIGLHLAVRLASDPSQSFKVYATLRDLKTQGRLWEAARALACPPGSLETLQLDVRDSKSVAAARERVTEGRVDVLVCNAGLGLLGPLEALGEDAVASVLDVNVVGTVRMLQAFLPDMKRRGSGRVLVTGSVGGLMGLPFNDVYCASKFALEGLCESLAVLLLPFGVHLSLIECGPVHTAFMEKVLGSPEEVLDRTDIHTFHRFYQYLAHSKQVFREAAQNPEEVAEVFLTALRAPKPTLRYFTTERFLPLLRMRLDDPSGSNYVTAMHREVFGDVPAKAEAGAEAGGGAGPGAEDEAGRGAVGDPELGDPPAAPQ

[2] = target: T2, 17-beta-hydroxysteroid dehydrogenase type 2 (Homo sapiens, UniProt P37059); test: Inhibition of human placental 17betaHSD2 by radiodetection assay
T2 sequence (P37059 whole entry): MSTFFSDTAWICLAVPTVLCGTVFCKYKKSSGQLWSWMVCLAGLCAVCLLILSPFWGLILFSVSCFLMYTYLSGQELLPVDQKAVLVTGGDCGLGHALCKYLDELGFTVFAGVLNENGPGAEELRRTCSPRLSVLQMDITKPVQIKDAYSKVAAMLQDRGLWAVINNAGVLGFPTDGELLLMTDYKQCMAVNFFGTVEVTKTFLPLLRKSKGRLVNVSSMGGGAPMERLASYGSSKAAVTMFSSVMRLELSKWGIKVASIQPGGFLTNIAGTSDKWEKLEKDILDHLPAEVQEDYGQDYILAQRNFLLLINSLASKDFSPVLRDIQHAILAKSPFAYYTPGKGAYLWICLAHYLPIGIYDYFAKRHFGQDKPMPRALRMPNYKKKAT
Summary of the method: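 Microsomal fraction from fresh human placenta (pellet after homogenisation and centrifugation). Incubated 20 min at 37 °C with NAD+ 1500 μM and unlabeled E2 plus [2,4,6,7-3H]E2 (500 nM final) in phosphate buffer 50 mM with 20% glycerol and 1 mM EDTA, 1% DMSO. Stopped with HgCl2 and ether-extracted. Substrate and product separated by HPLC with radiodetection. Mean of three determinations.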

Cytochrome P450 3A4 = Cytochrome P450 3A4 (Homo sapiens, UniProt P08684); test: Inhibition of human hepatic CYP3A4; assay type: ADME
Sequence of Cytochrome P450 3A4 (P08684 whole entry): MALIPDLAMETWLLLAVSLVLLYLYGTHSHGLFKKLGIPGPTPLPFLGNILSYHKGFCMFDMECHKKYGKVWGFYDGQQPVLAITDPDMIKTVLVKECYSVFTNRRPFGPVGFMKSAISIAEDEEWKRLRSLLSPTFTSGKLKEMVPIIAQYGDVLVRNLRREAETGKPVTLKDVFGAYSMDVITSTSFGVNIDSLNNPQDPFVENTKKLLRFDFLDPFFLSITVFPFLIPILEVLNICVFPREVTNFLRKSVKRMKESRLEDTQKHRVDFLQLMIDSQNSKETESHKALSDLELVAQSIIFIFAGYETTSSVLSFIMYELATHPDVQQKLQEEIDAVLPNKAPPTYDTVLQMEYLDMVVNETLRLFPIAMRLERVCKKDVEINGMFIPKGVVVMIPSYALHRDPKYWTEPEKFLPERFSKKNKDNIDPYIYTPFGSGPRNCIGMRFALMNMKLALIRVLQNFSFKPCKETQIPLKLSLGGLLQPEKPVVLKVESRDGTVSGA
Summary of the method: (§1)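 Tested with commercial P450 inhibition kits, used following the manufacturer's instructions. Values reported as IC50.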

Rattus norvegicus = test: AUC (0 to infinity) in Wistar rat at 10 mg/kg, po; assay type: ADME, organism-based, Plasma; parameters: time infinity, dose 10 mg/kg, route oral; details: in vivo
Summary of the method: (§2)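 Male Wistar rats (300-330 g), jugular-vein cannulated under ketamine/xylazine anaesthesia, sampled while freely moving. Oral cassette dosing by feeding needle to four rats at 10 mg/kg in labrasol/water (1:1), 5 mL/kg. Blood taken at 0, 1, 2, 3, 4, 6, 8, 10 and 24 h postdose; plasma frozen at -20 °C and quantified by HPLC-MS/MS.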

[3] = target: T3, Estrogen receptor (Homo sapiens) (UniProt P03372); test: Agonist activity at ER in human T47D cells assessed as stimulation of cell proliferation; assay type: functional, cell-based
T3 sequence (whole entry): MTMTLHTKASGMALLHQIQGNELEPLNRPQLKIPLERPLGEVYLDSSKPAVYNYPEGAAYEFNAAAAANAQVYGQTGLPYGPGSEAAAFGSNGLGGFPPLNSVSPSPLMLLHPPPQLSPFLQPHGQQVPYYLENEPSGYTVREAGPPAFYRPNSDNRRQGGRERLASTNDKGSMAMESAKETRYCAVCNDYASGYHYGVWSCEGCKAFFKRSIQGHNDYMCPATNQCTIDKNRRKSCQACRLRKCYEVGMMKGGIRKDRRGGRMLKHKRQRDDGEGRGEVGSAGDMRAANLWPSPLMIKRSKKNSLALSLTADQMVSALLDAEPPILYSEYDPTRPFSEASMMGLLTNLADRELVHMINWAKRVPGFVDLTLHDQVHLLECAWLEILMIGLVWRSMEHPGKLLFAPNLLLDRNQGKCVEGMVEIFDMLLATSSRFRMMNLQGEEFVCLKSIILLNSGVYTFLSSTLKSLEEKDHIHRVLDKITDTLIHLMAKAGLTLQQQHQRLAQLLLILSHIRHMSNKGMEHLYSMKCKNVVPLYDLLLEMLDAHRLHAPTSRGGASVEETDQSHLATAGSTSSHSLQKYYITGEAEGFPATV
Summary of the method: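 T-47D cells grown 48 h in phenol red-free RPMI 1640 with 5% DCC-FCS, insulin and supplements, then exposed to test compound at 100 nM final (1% ethanol) for 8 days. Medium and additive renewed every 2-3 days. E2 0.1 nM served as positive control, ethanol as negative. Viability read by MTT at 590 nm. Stimulation was expressed relative to E2-induced proliferation, mean of ≥3 independent experiments.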

Cytochrome P450 2D6 = Cytochrome P450 2D6 (Homo sapiens, UniProt P10635); test: Inhibition of human hepatic CYP2D6; assay type: ADME
Sequence of Cytochrome P450 2D6 (P10635 whole entry): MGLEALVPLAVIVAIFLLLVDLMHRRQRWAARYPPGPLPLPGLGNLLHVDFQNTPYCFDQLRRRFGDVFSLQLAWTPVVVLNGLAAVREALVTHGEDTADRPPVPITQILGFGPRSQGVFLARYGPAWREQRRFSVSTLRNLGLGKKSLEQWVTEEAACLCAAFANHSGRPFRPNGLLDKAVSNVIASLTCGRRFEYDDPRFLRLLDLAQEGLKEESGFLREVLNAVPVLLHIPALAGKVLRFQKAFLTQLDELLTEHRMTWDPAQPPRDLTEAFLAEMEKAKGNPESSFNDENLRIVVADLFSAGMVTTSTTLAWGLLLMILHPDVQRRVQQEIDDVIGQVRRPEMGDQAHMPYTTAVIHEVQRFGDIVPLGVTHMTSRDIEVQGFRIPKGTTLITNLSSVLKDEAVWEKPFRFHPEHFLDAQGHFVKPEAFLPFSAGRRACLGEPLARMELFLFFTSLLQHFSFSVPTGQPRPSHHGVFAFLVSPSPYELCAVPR
Summary of the method: as §1

T47D = test: […] in human T47D cells assessed as inhibition of E2 formation in presence of E1
[4] = Tmax in Wistar rat at 10 mg/kg, po; assay type: ADME, organism-based; parameters: dose 10 mg/kg, route oral; details: in vivo
Summary of the method: as §2

[5] = Terminal half life in Wistar rat at 10 mg/kg, po; assay type: ADME, organism-based; parameters: dose 10 mg/kg, route oral; details: in vivo, read-out: beta t1/2 (converted)
Summary of the method: as §2

Cytochrome P450 2C19 = Cytochrome P450 2C19 (Homo sapiens, UniProt P33261); test: Inhibition of human hepatic CYP2C19; assay type: ADME
Sequence of Cytochrome P450 2C19 (P33261 whole entry): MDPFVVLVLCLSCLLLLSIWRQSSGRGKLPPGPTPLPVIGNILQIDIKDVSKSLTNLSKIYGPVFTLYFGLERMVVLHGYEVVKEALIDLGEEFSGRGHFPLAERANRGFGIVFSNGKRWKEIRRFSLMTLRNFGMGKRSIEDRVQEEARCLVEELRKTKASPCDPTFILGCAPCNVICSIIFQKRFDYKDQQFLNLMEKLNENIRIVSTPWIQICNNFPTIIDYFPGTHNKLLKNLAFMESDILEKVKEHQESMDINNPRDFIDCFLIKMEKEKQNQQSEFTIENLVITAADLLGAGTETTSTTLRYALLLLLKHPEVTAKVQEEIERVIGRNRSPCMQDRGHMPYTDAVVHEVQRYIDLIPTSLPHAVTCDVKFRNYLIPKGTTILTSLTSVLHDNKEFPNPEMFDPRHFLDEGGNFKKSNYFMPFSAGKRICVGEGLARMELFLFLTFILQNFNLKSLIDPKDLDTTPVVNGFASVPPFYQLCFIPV
Summary of the method: as §1

[6] = Cmax in Wistar rat at 10 mg/kg, po; assay type: ADME, organism-based; parameters: dose 10 mg/kg, route oral; details: in vivo
Summary of the method: as §2

IC50 [1] | IC50 [2] | Structure (SMILES) | other results
113 nM | 183 nM | Oc1ccc(-c2ccc(-c3ccc(F)c(O)c3)s2)cc1 | –
493 nM | – | Oc1cccc(-c2cc(-c3ccccc3)c(-c3cccc(O)c3)s2)c1 | –
119 nM | 188 nM | Oc1cccc(-c2cc(-c3cccc(O)c3)c(-c3cccc(O)c3)s2)c1 | –
46 nM | – | Cc1cc(-c2ccc(-c3cccc(O)c3)s2)ccc1O | IC50 (Cytochrome P450 3A4): 500 nM; AUC (Rattus norvegicus): 12275 ng/mL; Activity [3]: inactive; IC50 (Cytochrome P450 2D6): > 1500 nM; IC50 (T47D): 426 nM; Tmax [4]: 4 h; half-life [5]: 3.8 h; IC50 (Cytochrome P450 2C19): 940 nM; Cmax [6]: 905 ng/mL
56 nM | 312 nM | Oc1cccc(-c2ccc(-c3cc(F)c(O)c(F)c3)s2)c1 | –
143 nM | – | Cc1cc(-c2cnc(-c3cccc(O)c3)s2)ccc1O | –
350 nM | 276 nM | Cc1ccc(S(=O)(=O)NCc2cccc(-c3ccc(-c4cccc(O)c4)s3)c2)cc1 | –
42 nM | 463 nM | Oc1ccc(-c2ccc(-c3cc(O)cc(F)c3)s2)cc1 | –
567 nM | 856 nM | Cc1cc(-c2cccc(O)c2)sc1-c1cccc(O)c1 | –
> 1000 nM | – | Oc1ccc(-c2cc(-c3cccc(O)c3)c(-c3cccc(O)c3)s2)cc1 | –
> 1000 nM | – | CS(=O)(=O)NCc1cccc(-c2ccc(-c3cccc(O)c3)s2)c1 | –
– | 1570 nM | CS(=O)(=O)Nc1cccc(-c2ccc(-c3cccc(O)c3)s2)c1 | –
8 nM | – | Oc1cccc(-c2ccc(-c3ccc(O)c(F)c3)s2)c1 | IC50 (Cytochrome P450 3A4): 820 nM; AUC (Rattus norvegicus): 19407 ng/mL; IC50 (Cytochrome P450 2D6): > 1500 nM; IC50 (T47D): 282 nM; Tmax [4]: 8 h; half-life [5]: 2.7 h; IC50 (Cytochrome P450 2C19): 1500 nM; Cmax [6]: 1390 ng/mL
64 nM | 510 nM | Oc1cccc(-c2cc(-c3ccc(O)c(F)c3)cs2)c1 | –
629 nM | 2580 nM | Cc1cc(O)cc(-c2ccc(-c3ccc(O)cc3)s2)c1 | –
51 nM | 253 nM | Oc1cccc(-c2ccc(-c3ccc(F)c(O)c3)cc2)c1 | –
780 nM | 2640 nM | Oc1cccc(-c2ccc(-c3ccc(F)c(F)c3)s2)c1 | –
123 nM | 872 nM | Oc1cccc(-c2ccc(-c3ccc(O)c(F)c3)cc2)c1 | –

IC50 [1] | IC50 [2] | Structure (SMILES) | other results
402 nM | – | Oc1cccc(-c2ccc(-c3ccc(O)c(O)c3)s2)c1 | –
38 nM | 97 nM | Oc1cccc(-c2ccc(-c3ccc(O)c(C(F)(F)F)c3)s2)c1 | –
> 5000 nM | – | Oc1cccc(-c2ccc(-c3ccc(S)cc3)s2)c1 | –
– | 3650 nM | Oc1cccc(-c2ccc(-c3ccc(F)cc3)s2)c1 | –
> 5000 nM | – | Oc1cccc(-c2ccc(-c3ccc(O)c(-c4ccccc4)c3)s2)c1 | –
29 nM | 227 nM | Oc1cc(F)cc(-c2ccc(-c3ccc(O)c(F)c3)s2)c1 | –
> 1000 nM | – | N#Cc1ccc(-c2ccc(-c3cccc(O)c3)s2)cc1 | –
130 nM | 502 nM | CCOC(=O)/C=C/c1cc(-c2ccc(-c3cccc(O)c3)s2)ccc1O | –
> 5000 nM | – | Nc1ccc(-c2ccc(-c3cccc(O)c3)s2)cc1 | –
> 5000 nM | – | Cc1ccc(-c2ccc(-c3ccc(O)cc3)s2)cc1O | –
171 nM | 1250 nM | Cc1cc(-c2ccc(-c3cccc(O)c3)cc2)ccc1O | –
17 nM | 218 nM | Oc1cc(-c2ccc(-c3ccc(O)c(F)c3)s2)ccc1F | –
– | 1820 nM | Oc1cccc(-c2ccc(-c3cccc(F)c3)s2)c1 | –
620 nM | 982 nM | O=C(CCc1cc(-c2ccc(-c3cccc(O)c3)s2)ccc1O)Nc1ccccc1 | –
64 nM | – | Cc1cc(-c2csc(-c3cccc(O)c3)c2)ccc1O | IC50 (Cytochrome P450 3A4): > 1500 nM; IC50 (Cytochrome P450 2D6): > 1500 nM; IC50 (T47D): 362 nM; IC50 (Cytochrome P450 2C19): 1500 nM
> 5000 nM | – | Oc1ccc(-c2ccc(-c3ccc(O)c(O)c3)s2)cc1 | –
427 nM | 468 nM | O=C(/C=C/c1cc(-c2ccc(-c3cccc(O)c3)s2)ccc1O)Nc1ccccc1 | –
